Experimental data: ChEMBL document CHEMBL1777788, “Synthesis and in vitro antimicrobial activities of new (cyano-NNO-azoxy)pyrazole derivatives” (2011)
Converted amounts (≈) assume the structure as drawn.

Experiments:
Candida albicans [1] = assay: Antimicrobial activity against Candida albicans isolate 47 after 48 hrs by microdilution broth method; format: functional; details: isolate 47, 48 h
Method in brief: (§1)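 Yeasts were grown overnight on Sabouraud dextrose agar at 35°C, suspended in water, and adjusted at 530 nm to McFarland 0.5 (approximately 1-5 x 10^6 CFU/ml). They were then diluted 1:100 and 1:20 in RPMI 1640 with 0.165 M MOPS and 2% glucose. Compound in DMSO was tested at ten concentrations, 0.25–256 mg/L, with incubation at 35°C. At 48 h, MIC was read spectrophotometrically as 50% turbidity reduction versus growth control.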

Candida albicans [2] = assay: Antimicrobial activity against Candida albicans isolate 48 after 48 hrs by microdilution broth method; format: functional; details: isolate 48, 48 h; method in brief: as §1
[3] = system: Cryptococcus deneoformans; assay: Antimicrobial activity against Cryptococcus neoformans var. neoformans isolate 27 after 48 hrs by microdilution broth method; format: functional; details: isolate 27, 48 h; method in brief: as §1
Candida tropicalis [4] = assay: Antimicrobial activity against Candida tropicalis isolate 33 after 48 hrs by microdilution broth method; format: functional; details: isolate 33, 48 h; method in brief: as §1
Staphylococcus aureus [5] = assay: Antimicrobial activity against methicillin-susceptible Staphylococcus aureus isolate after 24 hrs by microdilution broth method
Pichia kudriavzevii [6] = assay: Antimicrobial activity against Candida krusei ATCC 6258 after 48 hrs by microdilution broth method; format: functional; details: ATCC 6258, 48 h
Nakaseomyces glabratus [7] = assay: Antimicrobial activity against Candida glabrata isolate 30 after 48 hrs by microdilution broth method; format: functional; method in brief: as §1
Candida albicans [8] = assay: Antimicrobial activity against Candida albicans isolate 41 after 48 hrs by microdilution broth method; format: functional; details: isolate 41, 48 h; method in brief: as §1
Candida parapsilosis [9] = assay: Antimicrobial activity against Candida parapsilosis isolate 26 after 48 hrs by microdilution broth method; format: functional; details: Lodderomyces parapsilosis, isolate 26, 48 h; method in brief: as §1
[10] = system: Cryptococcus deneoformans; assay: Antimicrobial activity against Cryptococcus neoformans var. neoformans isolate 14 after 48 hrs by microdilution broth method; format: functional; details: isolate 14, 48 h; method in brief: as §1
Pseudomonas aeruginosa [11] = assay: Antimicrobial activity against Pseudomonas aeruginosa isolate 1 after 24 hrs by microdilution broth method; details: isolate 1, 24 h
Staphylococcus aureus [12] = assay: Antimicrobial activity against methicillin-resistant Staphylococcus aureus isolate after 24 hrs by microdilution broth method
Pichia kudriavzevii [13] = assay: Antimicrobial activity against Candida krusei isolate 43 after 48 hrs by microdilution broth method; format: functional
Proteus mirabilis = assay: Antimicrobial activity against Proteus mirabilis isolate after 24 hrs by microdilution broth method
[14] = system: Cryptococcus deneoformans; assay: Antimicrobial activity against Cryptococcus neoformans var. neoformans isolate 25 after 48 hrs by microdilution broth method; format: functional; details: isolate 25, 48 h; method in brief: as §1
Candida parapsilosis [15] = assay: Antimicrobial activity against Candida parapsilosis isolate 19 after 48 hrs by microdilution broth method; format: functional; details: Lodderomyces parapsilosis, isolate 19, 48 h; method in brief: as §1
Candida tropicalis [16] = assay: Antimicrobial activity against Candida tropicalis isolate 22 after 48 hrs by microdilution broth method; format: functional; details: isolate 22, 48 h; method in brief: as §1
Pseudomonas aeruginosa [17] = assay: Antimicrobial activity against Pseudomonas aeruginosa isolate 2 after 24 hrs by microdilution broth method; details: isolate 2, 24 h
Candida albicans [18] = assay: Antimicrobial activity against Candida albicans isolate 31 after 48 hrs by microdilution broth method; format: functional; details: isolate 31, 48 h; method in brief: as §1
Nakaseomyces glabratus [19] = assay: Antimicrobial activity against Candida glabrata isolate 32 after 48 hrs by microdilution broth method; format: functional; details: isolate 32, 48 h; method in brief: as §1
[20] = system: Cryptococcus deneoformans; assay: Antimicrobial activity against Cryptococcus neoformans var. neoformans isolate 30 after 48 hrs by microdilution broth method; format: functional; details: isolate 30, 48 h; method in brief: as §1
Nakaseomyces glabratus [21] = assay: Antimicrobial activity against Candida glabrata isolate 46 after 48 hrs by microdilution broth method; format: functional; method in brief: as §1
Nakaseomyces glabratus [22] = assay: Antimicrobial activity against Candida glabrata isolate 49 after 48 hrs by microdilution broth method; format: functional; method in brief: as §1
Candida parapsilosis [23] = assay: Antimicrobial activity against Candida parapsilosis isolate 44 after 48 hrs by microdilution broth method; format: functional; details: Lodderomyces parapsilosis, isolate 44, 48 h; method in brief: as §1
Escherichia coli = assay: Antimicrobial activity against Escherichia coli isolate after 24 hrs by microdilution broth method
Candida parapsilosis [24] = assay: Antimicrobial activity against Candida parapsilosis ATCC 22019 after 48 hrs by microdilution broth method; format: functional; details: Lodderomyces parapsilosis, ATCC 22019, 48 h; method in brief: as §1
Pichia kudriavzevii [25] = assay: Antimicrobial activity against Candida krusei isolate 31 after 48 hrs by microdilution broth method; format: functional; details: isolate 31, 48 h; method in brief: as §1
Candida tropicalis [26] = assay: Antimicrobial activity against Candida tropicalis isolate 11 after 48 hrs by microdilution broth method; format: functional; details: isolate 11, 48 h; method in brief: as §1
Pichia kudriavzevii [27] = assay: Antimicrobial activity against Candida krusei isolate 48 after 48 hrs by microdilution broth method; format: functional

Compound | MIC (Candida albicans [1]) | MIC (Candida albicans [2]) | MIC [3] | MIC (Candida tropicalis [4]) | MIC (Staphylococcus aureus [5]) | MIC (Pichia kudriavzevii [6]) | MIC (Nakaseomyces glabratus [7]) | MIC (Candida albicans [8]) | MIC (Candida parapsilosis [9]) | MIC [10] | MIC (Pseudomonas aeruginosa [11]) | MIC (Staphylococcus aureus [12]) | MIC (Pichia kudriavzevii [13]) | MIC (Proteus mirabilis) | MIC [14] | MIC (Candida parapsilosis [15]) | MIC (Candida tropicalis [16]) | MIC (Pseudomonas aeruginosa [17]) | MIC (Candida albicans [18]) | MIC (Nakaseomyces glabratus [19]) | also measured
Cc1cc(-c2nn(C)c(C)c2/[N+]([O-])=N/C#N)on1 | 128 µg/mL (≈ 520 µM) | 128 µg/mL (≈ 520 µM) | 2 µg/mL (≈ 8.12 µM) | 128 µg/mL (≈ 520 µM) | 4 µg/mL (≈ 16.2 µM) | 32 µg/mL (≈ 130 µM) | 128 µg/mL (≈ 520 µM) | 64 µg/mL (≈ 260 µM) | 128 µg/mL (≈ 520 µM) | 2 µg/mL (≈ 8.12 µM) | > 128 µg/mL | 2 µg/mL (≈ 8.12 µM) | 32 µg/mL (≈ 130 µM) | > 128 µg/mL | 2 µg/mL (≈ 8.12 µM) | 128 µg/mL (≈ 520 µM) | > 128 µg/mL | > 128 µg/mL | 128 µg/mL (≈ 520 µM) | 32 µg/mL (≈ 130 µM) | MIC [20]: 2 µg/mL (≈ 8.12 µM); MIC (Nakaseomyces glabratus [21]): 128 µg/mL (≈ 520 µM); MIC (Nakaseomyces glabratus [22]): 128 µg/mL (≈ 520 µM); MIC (Candida parapsilosis [23]): 128 µg/mL (≈ 520 µM); MIC (Escherichia coli): > 128 µg/mL; MIC (Candida parapsilosis [24]): 128 µg/mL (≈ 520 µM); MIC (Pichia kudriavzevii [25]): 64 µg/mL (≈ 260 µM); MIC (Candida tropicalis [26]): 128 µg/mL (≈ 520 µM); MIC (Pichia kudriavzevii [27]): 64 µg/mL (≈ 260 µM)
Cc1cc(-c2nn(C)c(C)c2/[N+]([O-])=N/C#N)no1 | > 128 µg/mL | > 128 µg/mL | 4 µg/mL (≈ 16.2 µM) | > 128 µg/mL | 16 µg/mL (≈ 65 µM) | 64 µg/mL (≈ 260 µM) | 128 µg/mL (≈ 520 µM) | 128 µg/mL (≈ 520 µM) | 128 µg/mL (≈ 520 µM) | 4 µg/mL (≈ 16.2 µM) | > 128 µg/mL | 8 µg/mL (≈ 32.5 µM) | 64 µg/mL (≈ 260 µM) | > 128 µg/mL | 8 µg/mL (≈ 32.5 µM) | 128 µg/mL (≈ 520 µM) | > 128 µg/mL | > 128 µg/mL | 128 µg/mL (≈ 520 µM) | 64 µg/mL (≈ 260 µM) | MIC [20]: 8 µg/mL (≈ 32.5 µM); MIC (Nakaseomyces glabratus [21]): 128 µg/mL (≈ 520 µM); MIC (Nakaseomyces glabratus [22]): 128 µg/mL (≈ 520 µM); MIC (Candida parapsilosis [23]): 128 µg/mL (≈ 520 µM); MIC (Escherichia coli): > 128 µg/mL; MIC (Candida parapsilosis [24]): 128 µg/mL (≈ 520 µM); MIC (Pichia kudriavzevii [25]): 128 µg/mL (≈ 520 µM); MIC (Candida tropicalis [26]): > 128 µg/mL; MIC (Pichia kudriavzevii [27]): 128 µg/mL (≈ 520 µM)
Cc1c(/[N+]([O-])=N/C#N)c(-c2cccs2)nn1C | 1 µg/mL (≈ 4.04 µM) | 1 µg/mL (≈ 4.04 µM) | 2 µg/mL (≈ 8.09 µM) | 8 µg/mL (≈ 32.4 µM) | 8 µg/mL (≈ 32.4 µM) | 0.5 µg/mL (≈ 2.02 µM) | 0.25 µg/mL (≈ 1.01 µM) | 0.5 µg/mL (≈ 2.02 µM) | 8 µg/mL (≈ 32.4 µM) | 2 µg/mL (≈ 8.09 µM) | > 128 µg/mL | 4 µg/mL (≈ 16.2 µM) | 1 µg/mL (≈ 4.04 µM) | > 128 µg/mL | 2 µg/mL (≈ 8.09 µM) | 16 µg/mL (≈ 64.7 µM) | 16 µg/mL (≈ 64.7 µM) | > 128 µg/mL | 1 µg/mL (≈ 4.04 µM) | 0.25 µg/mL (≈ 1.01 µM) | MIC [20]: 2 µg/mL (≈ 8.09 µM); MIC (Nakaseomyces glabratus [21]): 0.25 µg/mL (≈ 1.01 µM); MIC (Nakaseomyces glabratus [22]): 0.25 µg/mL (≈ 1.01 µM); MIC (Candida parapsilosis [23]): 8 µg/mL (≈ 32.4 µM); MIC (Escherichia coli): > 128 µg/mL; MIC (Candida parapsilosis [24]): 16 µg/mL (≈ 64.7 µM); MIC (Pichia kudriavzevii [25]): 0.5 µg/mL (≈ 2.02 µM); MIC (Candida tropicalis [26]): 8 µg/mL (≈ 32.4 µM); MIC (Pichia kudriavzevii [27]): 0.5 µg/mL (≈ 2.02 µM)
